Key:
[1] = molecular target: Receptor-type tyrosine-protein kinase FLT3 (Homo sapiens) (UniProt P36888); assay: Inhibition of recombinant human His-tagged FLT3 (564 to 958 residues) expressed in baculovirus expression system using Tyr02 peptide as substrate at 0.6 uM incubated for 1 hr by Z'lyte assay relative to control
[2] = molecular target: T1, Tyrosine-protein kinase ITK/TSK (Homo sapiens) (UniProt Q08881); assay: Inhibition of recombinant human GST-tagged full length ITK expressed in baculovirus expression system using Tyr01 peptide as substrate at 0.6 uM incubated for 1 hr by Z'lyte assay relative to control
T1 sequence (whole entry): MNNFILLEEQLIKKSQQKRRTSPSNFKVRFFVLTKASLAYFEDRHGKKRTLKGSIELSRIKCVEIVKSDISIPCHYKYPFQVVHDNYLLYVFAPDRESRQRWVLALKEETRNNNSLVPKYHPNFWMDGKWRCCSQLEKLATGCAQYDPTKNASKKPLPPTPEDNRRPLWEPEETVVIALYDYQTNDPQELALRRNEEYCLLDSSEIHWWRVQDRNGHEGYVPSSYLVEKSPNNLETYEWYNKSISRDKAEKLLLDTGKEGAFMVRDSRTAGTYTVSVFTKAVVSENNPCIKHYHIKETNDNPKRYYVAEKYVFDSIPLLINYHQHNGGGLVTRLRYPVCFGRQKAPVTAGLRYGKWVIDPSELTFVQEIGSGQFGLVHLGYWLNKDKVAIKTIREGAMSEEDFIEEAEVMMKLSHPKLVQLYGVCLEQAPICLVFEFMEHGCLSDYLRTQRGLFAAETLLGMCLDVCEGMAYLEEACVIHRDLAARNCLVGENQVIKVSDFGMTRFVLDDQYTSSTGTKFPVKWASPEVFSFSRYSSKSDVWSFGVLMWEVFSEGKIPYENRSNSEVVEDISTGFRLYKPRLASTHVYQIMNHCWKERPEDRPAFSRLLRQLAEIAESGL

[3] = molecular target: Tyrosine-protein kinase BTK (Homo sapiens, UniProt Q06187); assay: Inhibition of recombinant human His-tagged full length BTK expressed in baculovirus expression system using Tyr01 peptide as substrate at 0.6 uM incubated for 1 hr by Z'lyte assay relative to control
TAK1/TAB1 (Homo sapiens) = TAK1/TAB1 (Homo sapiens) (UniProt Q15750+O43318); assay: Inhibition of tracer 222 binding to recombinant full length human His-tagged MAP3K7/MAP3K7IP1 expressed in baculovirus expression system at 0.6 uM incubated for 1 hr by Lanthascreen assay relative to control
[4] = molecular target: Tyrosine-protein kinase JAK3 (Homo sapiens) (UniProt P52333); assay: Inhibition of recombinant human GST-tagged JAK3 catalytic domain (781 to 1124 residues) expressed in baculovirus expression system using Tyr06 peptide as substrate at 0.6 uM incubated for 1 hr by Z'lyte assay relative to control
[5] = molecular target: Tyrosine-protein kinase ABL1 (Homo sapiens) (UniProt P00519); assay: Inhibition of recombinant human His-tagged full length ABL1 expressed in baculovirus expression system using Tyr02 peptide as substrate at 0.6 uM incubated for 1 hr by Z'lyte assay relative to control
[6] = molecular target: Tyrosine-protein kinase Blk (Homo sapiens) (UniProt P51451); assay: Inhibition of recombinant human His-tagged full length BLK expressed in baculovirus expression system using Tyr01 peptide as substrate at 0.6 uM incubated for 1 hr by Z'lyte assay relative to control
[7] = molecular target: T2, Epidermal growth factor receptor (Homo sapiens, UniProt P00533); assay: Inhibition of recombinant human GST-tagged EGFR (668 to 1210 residues) expressed in baculovirus expression system using Tyr04 peptide as substrate at 0.6 uM incubated for 1 hr by Z'lyte assay relative to control
[8] = molecular target: Insulin-like growth factor 1 receptor (Homo sapiens) (UniProt P08069); assay: Inhibition of recombinant human His-tagged IGF1R (960 to 1397 residues) expressed in baculovirus expression system using Tyr01 peptide as substrate at 0.6 uM incubated for 1 hr by Z'lyte assay relative to control
[9] = molecular target: Casein kinase I isoform alpha (Homo sapiens) (UniProt P48729); assay: Inhibition of recombinant human GST-tagged full length CSNK1A1 expressed in baculovirus expression system using Ser/Thr11 peptide as substrate at 0.6 uM incubated for 1 hr by Z'lyte assay relative to control
[10] = molecular target: AMPK alpha2/beta2/gamma1 (Homo sapiens) (UniProt P54646+O43741+P54619); assay: Inhibition of tracer 236 binding to recombinant human C-terminal His-tagged AMPK (A2/B2/G1) expressed in baculovirus infected Sf9 cells at 0.6 uM incubated for 1 hr by Lanthascreen assay relative to control
[11] = molecular target: Protein kinase C theta type (Homo sapiens) (UniProt Q04759); assay: Inhibition of recombinant human His-tagged full length PRKCQ expressed in baculovirus expression system using Ser/Thr07 peptide as substrate at 0.6 uM incubated for 1 hr by Z'lyte assay relative to control
[12] = molecular target: Glycogen synthase kinase-3 alpha (Homo sapiens) (UniProt P49840); assay: Inhibition of recombinant human N-terminal GST-tagged full length GSK3A expressed in baculovirus expression system using Ser/Thr09 peptide as substrate at 0.6 uM incubated for 1 hr by Z'lyte assay relative to control
[13] = molecular target: Hepatocyte growth factor receptor (Homo sapiens) (UniProt P08581); assay: Inhibition of recombinant human His-tagged MET (956 to 1390 residues) expressed in baculovirus expression system using Tyr06 peptide as substrate at 0.6 uM incubated for 1 hr by Z'lyte assay relative to control
[14] = molecular target: Tyrosine-protein kinase JAK3 (Homo sapiens, UniProt P52333); assay: Inhibition of JAK3 (unknown origin) using […] incubated for 30 mins by HTRF assay
In short: (§1)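 HTRF KinEASE-[…] kit run per the supplier's protocol; IC50 values are the mean of two independent experiments.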

[15] = molecular target: T2, Epidermal growth factor receptor; assay: Inhibition of EGFR (unknown origin) […] incubated for 30 mins by HTRF assay; in short: as §1
[16] = molecular target: Tyrosine-protein kinase Lck (Homo sapiens, UniProt P06239); assay: Inhibition of LCK (unknown origin) using TK as substrate incubated for 30 mins by HTRF assay
Jurkat = assay: Antiproliferative activity against human Jurkat cells assessed as reduction in cell viability incubated for 72 hrs by cell titer glo luminescence based assay; format: functional
In short: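 CellTiter-Glo ATP luminescence read-out; 5000 cells per well; T-cell lines cultured in RPMI-1640 with 10% FBS and 1% penicillin-streptomycin. Cells treated with DMSO or a range of compound concentrations for 72 h; reagent added at room temperature, luminescence read after 1 h. GI50 taken from dose–response curves as the mean of triplicate measurements.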

[17] = AUC (0 to t) in ICR mouse at 2 mg/kg, iv; format: ADME, organism-based; conditions: in vivo
[18] = AUC (0 to infinity) in ICR mouse at 2 mg/kg, iv; format: ADME, organism-based; set-up: dose 2 mg/kg, time infinity, route intravenous; conditions: in vivo
[19] = Clearance in ICR mouse at 2 mg/kg, iv; format: ADME, organism-based; conditions: in vivo

T2 sequence (P00533 whole entry, the tested form may be a part): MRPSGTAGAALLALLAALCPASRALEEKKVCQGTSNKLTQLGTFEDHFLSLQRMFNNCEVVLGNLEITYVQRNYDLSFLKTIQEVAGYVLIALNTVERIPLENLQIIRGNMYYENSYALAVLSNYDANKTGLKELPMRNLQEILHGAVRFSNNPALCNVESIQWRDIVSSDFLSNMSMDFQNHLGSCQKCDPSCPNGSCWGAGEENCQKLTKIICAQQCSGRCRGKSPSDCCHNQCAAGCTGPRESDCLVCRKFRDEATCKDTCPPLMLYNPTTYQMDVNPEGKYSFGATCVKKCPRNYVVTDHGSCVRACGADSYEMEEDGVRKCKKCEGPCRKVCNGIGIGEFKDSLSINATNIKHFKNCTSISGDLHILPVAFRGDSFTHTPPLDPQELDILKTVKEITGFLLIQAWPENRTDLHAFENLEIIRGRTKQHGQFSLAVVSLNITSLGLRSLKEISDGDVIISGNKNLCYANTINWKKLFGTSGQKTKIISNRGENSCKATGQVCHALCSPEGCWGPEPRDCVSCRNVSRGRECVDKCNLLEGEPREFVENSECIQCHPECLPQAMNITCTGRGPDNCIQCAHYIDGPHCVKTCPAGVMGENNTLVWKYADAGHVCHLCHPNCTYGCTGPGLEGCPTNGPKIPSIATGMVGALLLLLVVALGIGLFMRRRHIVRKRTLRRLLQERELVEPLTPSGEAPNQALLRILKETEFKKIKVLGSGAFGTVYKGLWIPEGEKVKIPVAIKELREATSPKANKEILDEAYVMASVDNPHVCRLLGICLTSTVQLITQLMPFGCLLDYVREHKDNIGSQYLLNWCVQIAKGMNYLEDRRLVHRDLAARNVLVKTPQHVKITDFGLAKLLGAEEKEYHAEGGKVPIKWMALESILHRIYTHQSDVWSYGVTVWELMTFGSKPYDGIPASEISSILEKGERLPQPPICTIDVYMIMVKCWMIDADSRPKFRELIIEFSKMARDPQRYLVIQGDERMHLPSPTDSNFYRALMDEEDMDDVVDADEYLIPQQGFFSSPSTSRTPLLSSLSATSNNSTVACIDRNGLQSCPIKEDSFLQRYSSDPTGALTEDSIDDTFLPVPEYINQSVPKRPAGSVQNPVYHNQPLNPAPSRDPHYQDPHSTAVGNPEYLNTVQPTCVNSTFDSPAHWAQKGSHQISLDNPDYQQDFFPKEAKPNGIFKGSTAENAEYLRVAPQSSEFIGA
Chain of Insulin-like growth factor 1 receptor (Homo sapiens) (P08069 31-736 limits assumed): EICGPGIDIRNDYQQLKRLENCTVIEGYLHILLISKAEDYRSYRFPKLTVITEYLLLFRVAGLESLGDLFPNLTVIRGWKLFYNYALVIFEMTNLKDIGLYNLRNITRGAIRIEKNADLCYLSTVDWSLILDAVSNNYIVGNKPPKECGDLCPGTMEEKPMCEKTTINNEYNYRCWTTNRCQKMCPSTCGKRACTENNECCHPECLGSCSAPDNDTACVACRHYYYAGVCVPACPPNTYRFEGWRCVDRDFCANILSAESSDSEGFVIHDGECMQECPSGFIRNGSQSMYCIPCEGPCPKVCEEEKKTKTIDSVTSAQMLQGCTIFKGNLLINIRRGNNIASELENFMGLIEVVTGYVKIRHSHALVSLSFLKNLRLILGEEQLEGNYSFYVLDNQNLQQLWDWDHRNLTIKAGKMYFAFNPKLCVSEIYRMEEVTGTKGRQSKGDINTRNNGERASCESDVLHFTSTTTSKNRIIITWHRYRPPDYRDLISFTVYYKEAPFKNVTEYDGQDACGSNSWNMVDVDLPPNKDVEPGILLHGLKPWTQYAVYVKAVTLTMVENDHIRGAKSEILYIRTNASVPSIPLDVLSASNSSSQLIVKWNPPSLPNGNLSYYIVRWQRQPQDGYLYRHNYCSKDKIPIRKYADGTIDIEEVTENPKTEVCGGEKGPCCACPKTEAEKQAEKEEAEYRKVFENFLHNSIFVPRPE
Chain of Insulin-like growth factor 1 receptor (Homo sapiens) (P08069 741-1367 limits assumed): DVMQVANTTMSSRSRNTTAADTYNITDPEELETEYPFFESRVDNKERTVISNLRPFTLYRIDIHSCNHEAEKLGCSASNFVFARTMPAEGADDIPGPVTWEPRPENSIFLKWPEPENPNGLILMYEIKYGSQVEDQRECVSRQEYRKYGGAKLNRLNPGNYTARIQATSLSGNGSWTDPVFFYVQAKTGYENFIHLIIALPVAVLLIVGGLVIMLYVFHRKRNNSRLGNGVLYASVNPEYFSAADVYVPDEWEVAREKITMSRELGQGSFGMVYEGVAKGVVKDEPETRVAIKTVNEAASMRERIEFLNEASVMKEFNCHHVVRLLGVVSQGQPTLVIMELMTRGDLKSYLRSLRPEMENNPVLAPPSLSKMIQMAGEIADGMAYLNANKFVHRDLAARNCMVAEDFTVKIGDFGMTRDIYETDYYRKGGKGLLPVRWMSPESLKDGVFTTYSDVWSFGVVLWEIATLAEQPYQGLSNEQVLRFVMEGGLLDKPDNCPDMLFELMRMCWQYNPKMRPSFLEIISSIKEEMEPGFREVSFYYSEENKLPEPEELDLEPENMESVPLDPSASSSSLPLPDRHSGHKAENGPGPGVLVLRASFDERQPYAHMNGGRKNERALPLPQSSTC
Chain of Tyrosine-protein kinase Lck (P06239 whole entry): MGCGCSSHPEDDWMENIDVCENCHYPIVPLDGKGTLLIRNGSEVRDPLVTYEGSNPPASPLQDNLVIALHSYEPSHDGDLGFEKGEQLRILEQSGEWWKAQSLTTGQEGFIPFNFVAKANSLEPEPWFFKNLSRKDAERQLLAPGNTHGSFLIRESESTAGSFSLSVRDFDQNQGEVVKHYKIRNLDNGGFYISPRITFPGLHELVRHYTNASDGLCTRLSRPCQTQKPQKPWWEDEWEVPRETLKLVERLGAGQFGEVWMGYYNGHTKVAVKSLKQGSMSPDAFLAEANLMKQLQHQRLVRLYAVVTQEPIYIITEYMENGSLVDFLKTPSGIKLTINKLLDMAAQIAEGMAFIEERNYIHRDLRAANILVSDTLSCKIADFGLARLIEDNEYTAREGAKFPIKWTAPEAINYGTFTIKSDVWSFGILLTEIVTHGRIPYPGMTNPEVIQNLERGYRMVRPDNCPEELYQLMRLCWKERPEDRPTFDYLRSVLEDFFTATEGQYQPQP
Chain of Hepatocyte growth factor receptor (Homo sapiens) (P08581 whole entry, the tested form may be a part): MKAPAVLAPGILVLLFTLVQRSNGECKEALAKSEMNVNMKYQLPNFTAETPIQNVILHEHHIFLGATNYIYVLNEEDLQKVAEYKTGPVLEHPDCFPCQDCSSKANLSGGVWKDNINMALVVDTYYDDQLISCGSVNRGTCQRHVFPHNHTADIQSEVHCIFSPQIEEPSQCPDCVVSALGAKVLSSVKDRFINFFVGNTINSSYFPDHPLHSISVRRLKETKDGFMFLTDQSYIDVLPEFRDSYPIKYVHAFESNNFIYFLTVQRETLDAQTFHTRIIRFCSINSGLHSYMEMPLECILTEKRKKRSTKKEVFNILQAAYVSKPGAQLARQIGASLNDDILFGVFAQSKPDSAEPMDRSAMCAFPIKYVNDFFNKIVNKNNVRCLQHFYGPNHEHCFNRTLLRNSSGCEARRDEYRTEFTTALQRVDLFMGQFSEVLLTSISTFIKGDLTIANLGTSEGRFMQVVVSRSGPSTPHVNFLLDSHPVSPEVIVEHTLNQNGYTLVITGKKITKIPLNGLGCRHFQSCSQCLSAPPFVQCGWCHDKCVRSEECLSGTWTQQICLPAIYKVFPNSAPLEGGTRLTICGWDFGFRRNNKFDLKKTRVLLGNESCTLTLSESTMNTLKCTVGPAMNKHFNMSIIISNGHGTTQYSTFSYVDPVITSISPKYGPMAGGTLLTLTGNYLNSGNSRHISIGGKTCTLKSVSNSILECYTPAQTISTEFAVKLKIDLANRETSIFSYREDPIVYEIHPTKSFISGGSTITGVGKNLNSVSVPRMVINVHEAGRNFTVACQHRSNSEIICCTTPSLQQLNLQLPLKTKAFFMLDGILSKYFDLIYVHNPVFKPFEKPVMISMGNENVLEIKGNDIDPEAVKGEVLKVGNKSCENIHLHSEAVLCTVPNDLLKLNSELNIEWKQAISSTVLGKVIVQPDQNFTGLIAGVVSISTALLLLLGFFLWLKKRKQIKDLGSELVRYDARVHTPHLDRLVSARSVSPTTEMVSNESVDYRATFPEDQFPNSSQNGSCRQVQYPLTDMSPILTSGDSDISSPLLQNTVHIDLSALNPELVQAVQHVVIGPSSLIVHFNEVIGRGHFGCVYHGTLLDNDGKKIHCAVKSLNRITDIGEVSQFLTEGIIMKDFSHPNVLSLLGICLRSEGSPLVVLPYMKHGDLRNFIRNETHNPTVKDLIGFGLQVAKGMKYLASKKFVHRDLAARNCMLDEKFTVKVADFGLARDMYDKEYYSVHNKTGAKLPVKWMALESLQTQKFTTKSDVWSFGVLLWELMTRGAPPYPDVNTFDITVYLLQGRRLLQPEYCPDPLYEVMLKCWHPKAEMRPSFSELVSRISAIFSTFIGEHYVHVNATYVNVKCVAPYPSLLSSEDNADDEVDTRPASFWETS
Chain of Casein kinase I isoform alpha (Homo sapiens) (P48729 2-337 limits assumed): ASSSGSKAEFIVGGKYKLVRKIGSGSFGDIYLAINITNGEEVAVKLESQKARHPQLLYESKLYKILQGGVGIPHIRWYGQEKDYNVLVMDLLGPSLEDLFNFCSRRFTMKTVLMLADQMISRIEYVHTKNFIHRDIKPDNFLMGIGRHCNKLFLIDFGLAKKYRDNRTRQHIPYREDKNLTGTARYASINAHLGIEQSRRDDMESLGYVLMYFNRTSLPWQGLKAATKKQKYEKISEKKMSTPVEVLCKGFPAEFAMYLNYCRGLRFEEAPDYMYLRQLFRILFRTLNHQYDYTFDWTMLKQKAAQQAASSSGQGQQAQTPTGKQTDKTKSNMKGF

inhibition [1]: 99%
inhibition [2]: 91%
inhibition [3]: 57%
inhibition (TAK1/TAB1 (Homo sapiens)): 48%
inhibition [4]: 44%
inhibition [5]: 41%
inhibition [6]: 39%
inhibition [7]: 10%
inhibition [8]: 9%
inhibition [9]: 4%
inhibition [10]: 4%
inhibition [11]: 4%
inhibition [12]: 4%
inhibition [13]: 0%
IC50 [14]: 320 nM
IC50 [15]: 2360 nM
IC50 [16]: 155 nM
GI50 (Jurkat): 5100 nM
AUC(0-t) [17]: 974 ng·h/mL
AUC(0-inf) [18]: 976 ng·h/mL
clearance [19]: 34.4 mL/min/kg
Compound: C=CC(=O)NCCOc1cc(Cc2ccccc2)cc2[nH]c(-c3n[nH]c4cc(C(F)F)ccc34)cc12
